# Screens deposited in PubChem by Broad Institute.
# PDI turbidity: blocks human protein disulfide isomerase activity. P07237. PDI insulin aggregation turbidity, A650, 90 min. inhibition, % at 10 µM. 350,000 compounds, 0.052% hits;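 active = mean inhibition across replicates of 30% or more, whatever share of single replicates reach that level; inconclusive = mean inhibition below 30% while every single replicate reaches 30%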
# SIRT5 inh: blocks human SIRT5 desuccinylation of peptide | inhibition, % at 15 µM | AID 652115 | 330,000 compounds, 1.1% hits | Purified SirT5, succinyl-peptide AMC, trypsin-coupled fluorescence; in the data active = inhibition above about 15%; inconclusive = no clear call, values can overlap the other calls
# Target sequence (Q9NXA8 whole entry, looked up): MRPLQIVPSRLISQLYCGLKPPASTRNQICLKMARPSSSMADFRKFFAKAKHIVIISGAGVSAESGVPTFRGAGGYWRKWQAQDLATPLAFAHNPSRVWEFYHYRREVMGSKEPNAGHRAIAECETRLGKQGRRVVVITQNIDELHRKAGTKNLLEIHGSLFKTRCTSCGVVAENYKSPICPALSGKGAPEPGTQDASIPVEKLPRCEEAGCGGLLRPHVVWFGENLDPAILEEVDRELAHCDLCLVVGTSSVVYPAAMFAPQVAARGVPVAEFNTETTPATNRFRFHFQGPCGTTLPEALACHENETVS
# ERp5 inh: blocks human ERp5 reductase activity on insulin; Q15084; ERp5 insulin aggregation, absorbance 650 nm, 90 min; inhibition, % at 9.99 µM; 350,000 compounds, 0.05% hits; AID 651711;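 active = mean replicate inhibition above about 25%, with every replicate also reaching it, limit read from the data, passing the limit was not always enough; inconclusive = only one of those two criteria met; inactive = neither criterion met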
# S100A4 MyoIIA: S100A4-myosin IIA interaction inhibition; P26447; 360,000 compounds, 0.14% hits; S100A4/TAMRA-MyoIIA peptide fluorescence polarization; inhibition, % at 10.7 µM;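 active = mean inhibition of at least 70% across replicates, with every replicate also reaching that level; inconclusive = mean inhibition reaches 70% but some replicates fall short; inactive = mean inhibition below 70%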
# Target sequence (P26447 whole entry, looked up): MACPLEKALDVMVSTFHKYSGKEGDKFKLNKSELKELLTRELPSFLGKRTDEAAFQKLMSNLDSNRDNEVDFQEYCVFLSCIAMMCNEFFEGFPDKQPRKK
#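 incubation = readout 5 min after mixing, signal stable up to 60 min | system = S100A4 monomer protein | buffer or medium = HEPES pH 7.2 with CaCl2, KCl, NaCl, DTT, Triton | benchmarks = neutral control DMSO, positive control TFP | also added = fluorescent myosin IIA peptide, 5 nM | compound dosing = one concentration per compound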
# INS-1E GSIS act: primary screen for activators of insulin secretion dependent on glucose, INS-1E cells, GLuc reporter luminescence. 370,000 compounds, 0.61% hits. activation, % at 16.6 µM. INS-1E GLuc reporter insulin secretion, 2-3 h;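 active = lowest replicate activation of at least 40%, so every replicate reaches that level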;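 also: 0% = median of neutral control wells and 100% = median of IBMX positive control wells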
# * hit, by the source's call; ? = inconclusive; / = no result shown; + = active, no number. In the library only some 1.5% were active in any assay of this set; here they are far more common.
SMILES,PDI turbidity,SIRT5 inh,ERp5 inh,S100A4 MyoIIA,INS-1E GSIS act
C[C@H]1CN([C@@H](C)CO)C(=O)c2cc(C#CC3CCCCC3)cnc2O[C@@H]1CN(C)C(=O)Nc1ccccc1,/,15*,-3,2,-14
CCC(=O)Nc1ccc2c(c1)C(=O)N(C)[C@@H]1CC[C@H](CC(=O)N[C@H](C)c3ccccc3)O[C@@H]1CO2,/,15*,2,6,-1
Cc1ccc(S(=O)(=O)N2CCC3(CC2)CC(=O)c2ccccc2O3)cc1,9,-17,9,-4,-6
CCCCCCC1CCC(C(=O)Nn2c(C)nc3ccccc3c2=O)CC1 (stereo not drawn),1,/,/,/,69*
C[C@@H]1CCCCO[C@H](CN(C)C(=O)NC2CCCCC2)[C@@H](C)CN([C@H](C)CO)C(=O)c2cc(NC(=O)Cc3ccccc3)ccc2O1,/,2,-1,4,-11
COc1cccc2sc(NC(=O)c3ccc(S(=O)(=O)N4CCOCC4)cc3)nc12,4,15*,-2,10,-4
CCCCc1c(-c2ccccc2OC)ncn1C(C)c1ccccc1 (stereo not drawn),/,/,-2,3,92*
Cc1ccc(Cn2ccsc2=NC(=O)COC(=O)c2ccc(NC(=O)CC#N)cc2)cc1,3,-1,-21,-7,-27
COC(=O)c1ccc(NC(=S)NCCCn2ccnc2)cc1,1,20*,-4,7,-13
C[C@@H]1CN([C@H](C)CO)C(=O)c2cccc(NC(=O)Nc3ccc4c(c3)OCO4)c2O[C@@H]1CN(C)C,/,-4,-8,-2,13
CC(C)Cc1nn2c(=O)cc(COc3ccc(NC(=O)c4ccco4)cc3)nc2s1,-6,-3,5,7,47*
NC(=O)COC(=O)c1cccnc1Nc1ccccc1F,6,/,-1,0,36
CC(=O)Nc1ccc2c(c1)C(=O)N(C)[C@H]1CC[C@H](CC(=O)NCC3CC3)O[C@@H]1CO2,/,-2,91*,-1,1
CCC(=O)Nc1ccc2c(c1)C(=O)N(C)[C@H]1CC[C@@H](CC(=O)N[C@H](C)c3ccccc3)O[C@H]1CO2,/,-4,0,-19,4
CCOc1nc(-c2ccccc2)c2cc(Br)ccc2n1,8,0,3,3,47*
C[C@H](CO)N1C[C@H](C)[C@@H](CN(C)S(=O)(=O)c2ccccc2)Oc2ncc(C#CC3CCCCC3)cc2C1=O,/,15,-11,7,-17
Nc1[nH]c(C(=O)c2ccccc2)c(-c2c(F)cccc2F)c1C(=O)c1ccc(Cl)c(Cl)c1,/,-3,6,3,177*
O=[N+]([O-])c1cnn2cc(Br)cnc12,1,0,0,-1,45*
Cc1ccc2nc(Cl)nc(-c3ccccc3)c2c1,0,-5,5,-1,51*
CN1C(=O)c2cc(NC(=O)C3CCC3)ccc2OC[C@@H]2O[C@@H](CC(=O)NCCc3ccncc3)CC[C@@H]21,/,-3,-2,4,1
COc1ccc(NC(=O)CCSc2nnnn2C)cc1,-1,18*,2,-1,-5
C[C@@H]1CN([C@H](C)CO)S(=O)(=O)c2ccc(-c3cccc(F)c3)cc2O[C@@H]1CN(C)CC1CC1,/,0,10,6,9
CO[C@H]1CN(C)C(=O)c2ccc(NC(=O)Nc3ccc(C(F)(F)F)cc3)cc2OC[C@H](C)NC[C@H]1C,/,15*,5,-2,-7
C[C@H](CO)N1C[C@H](C)[C@@H](CN(C)Cc2ccc(Cl)c(Cl)c2)Oc2c(NC(=O)Nc3cccc4ccccc34)cccc2C1=O,/,/,5,22,-26
COc1ccc(NC(=O)Nc2ccc3c(c2)C(=O)N([C@@H](C)CO)C[C@@H](C)[C@H](CN(C)S(=O)(=O)c2ccc(F)cc2)OCCCC[C@@H](C)O3)cc1,/,15*,3,-15,11
SMILES,PDI turbidity,SIRT5 inh,ERp5 inh,S100A4 MyoIIA,INS-1E GSIS act
O=C(/C=C/c1ccco1)Nc1cccc(C(=O)Nc2ccccc2C(=O)O)c1,18,21*,3,2,2
N#CC1=C(N)Oc2n[nH]c(-c3ccc(F)cc3)c2C1c1cccnc1 (stereo not drawn),-16,/,/,/,56*
CN1C(=O)c2cc(NC(=O)c3ccc(C#N)cc3)ccc2OC[C@H]2O[C@@H](CC(=O)Nc3cc(F)ccc3F)CC[C@@H]21,/,/,/,/,-2
CC(=O)N(C)C[C@H]1Oc2cc(C#Cc3ccncc3)ccc2S(=O)(=O)N([C@@H](C)CO)C[C@H]1C,/,-4,5,-17,8
N#C[C@H]1[C@@H](c2ccccc2C2=CCCC2)[C@@H](CO)N1C(=O)CN1CCOCC1,/,-3,1,0,-6
CN(C)CC(=O)N1[C@@H](CO)[C@@H]2c3ccccc3N(C(=O)Cc3ccccc3)C[C@@H]21,/,-1,0,3,1
C[C@H](CO)N1C[C@H](C)[C@H](CN(C)C(=O)Nc2cccc3ccccc23)Oc2ccc(NC(=O)Nc3cccc4ccccc34)cc2CC1=O,/,-3,/,-31,26
C[C@@H]1CN([C@@H](C)CO)C(=O)c2cc(C#CC3CCCCC3)cnc2O[C@@H]1CN(C)S(=O)(=O)c1cccc(F)c1,/,18*,-5,-13,-8
COc1ccc(Nc2cc(C)nc3ccccc23)cc1,-3,18*,3,-8,42*
CC(C)CC#Cc1ccc2c(c1)O[C@@H](CN(C)C(=O)c1ccccn1)[C@@H](C)CN([C@@H](C)CO)S2(=O)=O,/,9,45*,-12,-8
O=C(CN1CCOCC1)NCC[C@@H]1CC[C@H](NC(=O)Nc2ccc(F)cc2)[C@H](CO)O1,/,26*,2,13,13
COc1ccc2c3c(n(C)c2c1)[C@H](CO)N(C(=O)C1CCCC1)CC31CCN(C(=O)CN(C)C)CC1,/,-1,-4,13,-4
COC(=O)C[C@@H]1C[C@@H]2c3cc(NC(=O)Nc4ccccc4F)ccc3O[C@@H]2[C@@H](CO)O1,/,4,-19,4,-2
O=C(C[C@H]1C[C@H]2c3cc(NC(=O)C4CCC4)ccc3O[C@H]2[C@@H](CO)O1)NCc1ccncc1,/,-4,-3,-34,7
Cc1ccc(-c2cc(C(=O)N3CC4(C)CC3CC(C)(C)C4)no2)cc1 (stereo not drawn),9,-2,1,-2,9
C[C@@H]1CN([C@@H](C)CO)C(=O)c2cccc(NC(=O)c3ccc(-c4nccs4)cc3)c2O[C@@H]1CN(C)Cc1ccc(Oc2ccccc2)cc1,/,12,0,-1,-48
COc1ccccc1-c1nnc2n1N=C(c1ccc(O)c(O)c1)CS2,6,/,/,/,/
Cc1nc(S/C(=C/c2ccc(-c3ccc(C(=O)O)cc3)o2)C(=O)O)n[nH]1,7,37*,4,20,-14
O=S(=O)(NCCc1ccccc1)c1ccc(S(=O)(=O)N2CCCCC2)cc1,0,0,4,-15,-4
Cc1cccc(C)c1NC(=O)CNc1ccccc1,7,/,/,/,/
Nc1c(Cl)cc(Cl)cc1C(=O)OCC(=O)N1CCCC1,-1,/,/,/,5
CC(=O)N(c1ccc2oc(=O)sc2c1)S(=O)(=O)c1ccc(C(=O)O)cc1,9,20*,1,-2,30
O=[N+]([O-])c1cccc(-c2nnc3cccc(Cl)n23)c1,-5,-5,-1,-1,52
C[C@H](CO)N1C[C@H](C)[C@H](CN(C)Cc2ccc(C(=O)Nc3ccccc3N)cc2)Oc2ccc(NC(=O)Cc3cn(C)c4ccccc34)cc2C1=O,/,23*,-3,-31,/
CCCNC(=O)N1[C@H](CO)[C@H](c2ccccc2)[C@H]1CNC(=O)c1ccc(F)cc1,/,/,/,/,-10
C[C@H](CO)N1C[C@H](C)[C@H](CN(C)Cc2ccc(-c3ccccc3)cc2)OCc2ccccc2-c2ccccc2C1=O,/,19*,1,0,-12
